In PMC4240344 (Bioconjugate Chemistry, 2014):

Tests used:
[1] = tested on: integrin αvβ3/αvβ5 in xenografted U87MG glioma and human colon cancer tissues; assay: Tumor tissue staining: blocking and RGD-specificity experiments; settings: 100 μM; for Staining of tumor tissues (RGD specificity): xenografted U87MG glioma and human colon cancer tissues, same conditions
Procedure, shortened: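 Sections were frozen, acetone-fixed U87MG xenograft slices (5 μm) or deparaffinized, rehydrated human colon cancer slides. They were blocked with 10% goat serum (30 min, 37 °C), then incubated with 100 μM test compound for 1 h at RT, with or without 10 mM c(RGDfK)2 as blocker. After three PBS washes and DAPI mounting, ≥15 random fields per section were scored. Fluorescent area was given as % of total, mean ± standard deviation.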

[2] = tested on: integrin αvβ3/αvβ5 in xenografted U87MG glioma tissues; set-up: species or system human; settings: xenografted U87MG glioma slices, 1 h incubation, tested at 0.1-100 μM
Procedure, shortened: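 U87MG xenografts were snap-frozen in OCT and cut into 5 μm slices. Slices were fixed in ice-cold acetone for 10 min and air-dried for 20 min, then incubated for 1 h with test compound at 0.1, 1.0, 10, 20, 50 or 100 μM. After three PBS washes and DAPI mounting, images were taken at 200× with equal exposure. Fluorescent area was given as % of total area against concentration.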

[3] = tested on: integrin αvβ3/αvβ5 in xenografted U87MG glioma tissues; set-up: species or system human; settings: peptide 100 μM, antibody 2.5 μg/mL, 5-120 min
Procedure, shortened: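 Frozen 5 μm slices of U87MG xenograft were fixed in ice-cold acetone for 10 min and air-dried at RT. They were incubated with 100 μM test compound at RT for 5, 15, 30, 60, 90 or 120 min, PBS-washed three times and mounted with DAPI medium. The antibody arm used 10% goat serum (30 min, 37 °C), then rabbit anti-integrin β3 (2.5 μg/mL) for the same times, then Cy3 goat anti-rabbit (1:100, 1 h). Images at 200× with equal exposure; positive area as % of total plotted against time.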

[4] = tested on: integrin αvβ3/αvβ5 in human carcinoma tissues; assay: Tumor tissue staining, concentration dependence, human carcinoma tissues
Procedure, shortened: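 Human colon, squamous cell lung and gastric carcinoma slices (5 μm) were deparaffinized in xylene and rehydrated through graded alcohols. They were stained for 1 h with test compound at […], PBS-washed three times and mounted with DAPI medium. Images at 200× with equal exposure and equal brightness/contrast adjustment. Positive staining area was expressed as % of total area and plotted against concentration.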

[5] = tested on: integrin αvβ3/αvβ5 in human carcinoma tissues; assay: Tumor tissue staining kinetics, time dependence, human carcinoma tissues; settings: 50 μM, 5-90 min

**Q.** For “FITC-E[c(RGDfK)]2 (bicyclic or more) [FITC-RGD2]”, which “Staining of tumor tissues (RGD specificity)” value [1] is on record?
**A.** positively stained

**Q.** What does the source list for “FITC-Glu[cyclo[Arg-Gly-Asp-D-Phe-Lys(SAA-PEG2-(1,2,3-triazole)-1-yl-4-methylamide)]]2 (bicyclic or more) [FITC-Galacto-RGD2]”?
**A.** Concentration range in which tissues were well stained [2]: 10 to 100 µM; Incubation time to achieve maximal fluorescent intensity [3]: ≤ 30 min; Minimal concentration for positive staining of colon carcinoma ([4]; human colon carcinoma slices, 1 h incubation, tested at 1-50 μM): ~5 µM; Staining of gastric carcinoma tissue ([4]; human gastric carcinoma tissue, 1-50 μM): little staining; Concentration needed to achieve adequate fluorescence staining ([4]; human squamous cell lung cancer tissues, 1 h incubation): > 25 µM; Incubation time for positive staining of colon cancer tissues [5]: ≤ 15 min; Staining of xenografted U87MG glioma tissues in the absence of blocker ([1]; 1 h, room temperature): successfully stained; Staining of tumor tissues (RGD specificity) [1]: positively stained

**Q.** Which “Staining of tumor tissues (RGD specificity)” value [1] does the source give for “FITC-PEG4-E[PEG4-c(RGDfK)]2 (bicyclic or more) [FITC-3P-RGD2]” here?
**A.** positively stained
